# Measured values as given in ChEMBL document CHEMBL1629657, “In vitro antimicrobial activity of a new cephalosporin, ceftaroline, and determination of quality control ranges for MIC testing” (2009).
# How the values were obtained:
# Assay type in all cases: functional
# Providencia stuartii = experiment: Antimicrobial activity against Proteus stuartii by broth microdilution method
# In short: (§1)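 Clinical isolates were tested by CLSI broth microdilution in unsupplemented cation-adjusted Mueller-Hinton broth. The read-out was the MIC, reported as MIC90 (μg/ml) per species or phenotypic group. Ceftriaxone, levofloxacin and imipenem were run in parallel as comparators.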
# Proteus vulgaris = experiment: Antimicrobial activity against Proteus vulgaris by broth microdilution method; in short: as §1
# Serratia marcescens = experiment: Antimicrobial activity against Serratia marcescens by broth microdilution method; in short: as §1
# Shigella sp. = experiment: Antimicrobial activity against Shigella spp. by broth microdilution method; in short: as §1
# Salmonella sp. = experiment: Antimicrobial activity against Salmonella spp. by broth microdilution method; in short: as §1
# Burkholderia cepacia = experiment: Antimicrobial activity against Burkholderia cepacia by broth microdilution method; in short: as §1
# Pseudomonas aeruginosa [1] = experiment: Antimicrobial activity against Pseudomonas aeruginosa by broth microdilution method; in short: as §1
# Pseudomonas aeruginosa [2] = experiment: Antimicrobial activity against multidrug resistant Pseudomonas aeruginosa by broth microdilution method
# In short: (§2)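 Isolates of the stated resistance phenotype were tested by CLSI broth microdilution in unsupplemented cation-adjusted Mueller-Hinton broth. Ceftaroline was compared with ceftriaxone, levofloxacin and imipenem. Activity was expressed as MICs (MIC90 in μg/ml).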
# [3] = system: Stenotrophomonas maltophilia; experiment: Antimicrobial activity against Stenotrophomonas maltophilia by broth microdilution method; in short: as §1
# Moraxella catarrhalis = experiment: Antimicrobial activity against Moraxella catarrhalis by broth microdilution method; in short: as §1
# Haemophilus influenzae [4] = experiment: Antimicrobial activity against beta-lactamase-negative Haemophilus influenzae by broth microdilution method
# In short: (§3)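 CLSI broth microdilution in Haemophilus test medium (cation-adjusted Mueller-Hinton base) against clinical H. influenzae isolates of the stated phenotype. Ceftaroline was compared with ceftriaxone, levofloxacin and imipenem. Activity was expressed as MICs (MIC90 in μg/ml).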
# Haemophilus influenzae [5] = experiment: Antimicrobial activity against beta-lactamase-positive Haemophilus influenzae by broth microdilution method
# In short: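 H. influenzae isolates were tested by CLSI broth microdilution using Haemophilus test medium. The MIC was read and MIC90 (μg/ml) reported for the group. Ceftriaxone, levofloxacin and imipenem served as comparators.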
# Haemophilus influenzae [6] = experiment: Antimicrobial activity against beta-lactamase-negative ampicillin resistant Haemophilus influenzae by broth microdilution method; in short: as §3
# Staphylococcus aureus [7] = experiment: Antimicrobial activity against methicillin-resistant Staphylococcus aureus by broth microdilution method; in short: as §2
# Staphylococcus aureus [8] = experiment: Antimicrobial activity against methicillin-susceptible Staphylococcus aureus by broth microdilution method; in short: as §1
# Staphylococcus aureus [9] = experiment: Antimicrobial activity against vancomycin-intermediate Staphylococcus aureus by broth microdilution method; in short: as §1
# Staphylococcus aureus [10] = experiment: Antimicrobial activity against vancomycin-resistant Staphylococcus aureus by broth microdilution method; in short: as §2
# Staphylococcus [11] = experiment: Antimicrobial activity against methicillin-resistant coagulase-negative Staphylococcus by broth microdilution method; in short: as §2
# Staphylococcus [12] = experiment: Antimicrobial activity against methicillin-susceptible coagulase-negative Staphylococcus by broth microdilution method; in short: as §1
# Enterococcus faecalis [13] = experiment: Antimicrobial activity against Enterococcus faecalis by broth microdilution method; in short: as §1
# Enterococcus faecalis [14] = experiment: Antimicrobial activity against vancomycin-susceptible Enterococcus faecalis by broth microdilution method; in short: as §1
# Enterococcus faecium [15] = experiment: Antimicrobial activity against Enterococcus faecium by broth microdilution method; in short: as §1
# Enterococcus faecium [16] = experiment: Antimicrobial activity against vancomycin-susceptible Enterococcus faecium by broth microdilution method; in short: as §1
# Corynebacterium jeikeium = experiment: Antimicrobial activity against Corynebacterium jeikeium by broth microdilution method; in short: as §1
# Listeria monocytogenes = experiment: Antimicrobial activity against Listeria monocytogenes by broth microdilution method; in short: as §1
# Streptococcus agalactiae = experiment: Antimicrobial activity against Streptococcus agalactiae by broth microdilution method
# In short: (§4)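 Streptococcal isolates were tested by CLSI broth microdilution in cation-adjusted Mueller-Hinton broth supplemented with 3% lysed horse blood. The read-out was the MIC, with MIC90 (μg/ml) reported per group. Ceftriaxone, levofloxacin and imipenem served as comparators.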
# Streptococcus pneumoniae [17] = experiment: Antimicrobial activity against levofloxacin-resistant Streptococcus pneumoniae by broth microdilution method
# In short: (§5)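 CLSI broth microdilution in cation-adjusted Mueller-Hinton broth with 3% lysed horse blood, against streptococcal clinical isolates of the stated phenotype. Ceftaroline was compared with ceftriaxone, levofloxacin and imipenem. Activity was expressed as MICs (MIC90 in μg/ml).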
# Streptococcus pneumoniae [18] = experiment: Antimicrobial activity against penicillin-resistant Streptococcus pneumoniae by broth microdilution method; in short: as §5
# Streptococcus pneumoniae [19] = experiment: Antimicrobial activity against penicillin-intermediate Streptococcus pneumoniae by broth microdilution method; in short: as §5
# Streptococcus pneumoniae [20] = experiment: Antimicrobial activity against penicillin-susceptible Streptococcus pneumoniae by broth microdilution method; in short: as §4
# Streptococcus pyogenes [21] = experiment: Antimicrobial activity against macrolide-resistant Streptococcus pyogenes by broth microdilution method; in short: as §5
# Streptococcus pyogenes [22] = experiment: Antimicrobial activity against macrolide-susceptible Streptococcus pyogenes by broth microdilution method; in short: as §5
# Streptococcus viridans = experiment: Antimicrobial activity against Streptococcus viridans group clinical isolate by broth microdilution method; in short: as §4
# Klebsiella aerogenes = experiment: Antimicrobial activity against ESBL-negative Enterobacter aerogenes by broth microdilution method; in short: as §1
# Enterobacter cloacae = experiment: Antimicrobial activity against ESBL-negative Enterobacter cloacae by broth microdilution method; in short: as §1
# Escherichia coli = experiment: Antimicrobial activity against ESBL-positive Escherichia coli by broth microdilution method; in short: as §1
# Klebsiella pneumoniae [23] = experiment: Antimicrobial activity against ESBL-negative Klebsiella pneumoniae by broth microdilution method; in short: as §1
# Klebsiella pneumoniae [24] = experiment: Antimicrobial activity against ESBL-positive Klebsiella pneumoniae by broth microdilution method; in short: as §1
# Morganella morganii = experiment: Antimicrobial activity against Morganella morganii by broth microdilution method; in short: as §1
# Proteus mirabilis = experiment: Antimicrobial activity against Proteus mirabilis by broth microdilution method; in short: as §1
# Providencia rettgeri = experiment: Antimicrobial activity against Proteus rettgeri by broth microdilution method; in short: as §1
structure (smiles),measurement,setting,value
C[C@@H](O)[C@H]1C(=O)N2C(C(=O)O)=C(SCCNC=N)C[C@H]12 [IMIPENEM ANHYDROUS],MIC50,Providencia stuartii,2 µg/mL
same,MIC90,Providencia stuartii,4 µg/mL
same,MIC50,Proteus vulgaris,2 µg/mL
same,MIC90,Proteus vulgaris,4 µg/mL
same,MIC50,Serratia marcescens,0.5 µg/mL
same,MIC90,Serratia marcescens,1 µg/mL
same,MIC,Shigella sp.,0.12 µg/mL
same,MIC50,Shigella sp.,0.12 µg/mL
same,MIC90,Shigella sp.,0.25 µg/mL
same,MIC50,Salmonella sp.,0.25 µg/mL
same,MIC90,Salmonella sp.,0.25 µg/mL
same,MIC50,Burkholderia cepacia,8 µg/mL
same,MIC90,Burkholderia cepacia,32 µg/mL
same,MIC,Pseudomonas aeruginosa [1],1 µg/mL
same,MIC50,Pseudomonas aeruginosa [1],1 µg/mL
same,MIC90,Pseudomonas aeruginosa [1],16 µg/mL
same,MIC50,Pseudomonas aeruginosa [2],8 µg/mL
same,MIC90,Pseudomonas aeruginosa [2],16 µg/mL
same,MIC50,[3],> 32 µg/mL
same,MIC90,[3],> 32 µg/mL
same,MIC50,Moraxella catarrhalis,0.06 µg/mL
same,MIC90,Moraxella catarrhalis,0.06 µg/mL
same,MIC50,Haemophilus influenzae [4],0.5 µg/mL
same,MIC90,Haemophilus influenzae [4],0.5 µg/mL
same,MIC50,Haemophilus influenzae [5],0.25 µg/mL
same,MIC90,Haemophilus influenzae [5],0.5 µg/mL
same,MIC50,Haemophilus influenzae [6],0.5 µg/mL
same,MIC90,Haemophilus influenzae [6],1 µg/mL
same,MIC50,Staphylococcus aureus [7],0.25 µg/mL
same,MIC90,Staphylococcus aureus [7],32 µg/mL
same,MIC,Staphylococcus aureus [8],0.015 µg/mL
same,MIC50,Staphylococcus aureus [8],0.015 µg/mL
same,MIC90,Staphylococcus aureus [8],0.03 µg/mL
same,MIC50,Staphylococcus aureus [9],0.25 µg/mL
same,MIC90,Staphylococcus aureus [9],> 32 µg/mL
same,MIC,Staphylococcus aureus [10],1 µg/mL
same,MIC50,Staphylococcus [11],0.25 µg/mL
same,MIC90,Staphylococcus [11],32 µg/mL
same,MIC,Staphylococcus [12],0.015 µg/mL
same,MIC50,Staphylococcus [12],0.015 µg/mL
same,MIC90,Staphylococcus [12],0.03 µg/mL
same,MIC50,Enterococcus faecalis [13],1 µg/mL
same,MIC90,Enterococcus faecalis [13],2 µg/mL
same,MIC50,Enterococcus faecalis [14],1 µg/mL
same,MIC90,Enterococcus faecalis [14],2 µg/mL
same,MIC50,Enterococcus faecium [15],> 32 µg/mL
same,MIC90,Enterococcus faecium [15],> 32 µg/mL
same,MIC50,Enterococcus faecium [16],4 µg/mL
same,MIC90,Enterococcus faecium [16],> 32 µg/mL
same,MIC50,Corynebacterium jeikeium,> 32 µg/mL
same,MIC90,Corynebacterium jeikeium,> 32 µg/mL
same,MIC50,Listeria monocytogenes,0.06 µg/mL
same,MIC90,Listeria monocytogenes,0.06 µg/mL
same,MIC,Streptococcus agalactiae,0.015 µg/mL
same,MIC50,Streptococcus agalactiae,0.015 µg/mL
same,MIC90,Streptococcus agalactiae,0.015 µg/mL
same,MIC50,Streptococcus pneumoniae [17],0.03 µg/mL
same,MIC90,Streptococcus pneumoniae [17],0.25 µg/mL
same,MIC50,Streptococcus pneumoniae [18],0.5 µg/mL
same,MIC90,Streptococcus pneumoniae [18],1 µg/mL
same,MIC50,Streptococcus pneumoniae [19],0.03 µg/mL
same,MIC90,Streptococcus pneumoniae [19],0.06 µg/mL
same,MIC,Streptococcus pneumoniae [20],0.015 µg/mL
same,MIC50,Streptococcus pneumoniae [20],0.015 µg/mL
same,MIC90,Streptococcus pneumoniae [20],0.015 µg/mL
same,MIC,Streptococcus pyogenes [21],0.015 µg/mL
same,MIC50,Streptococcus pyogenes [21],0.015 µg/mL
same,MIC90,Streptococcus pyogenes [21],0.015 µg/mL
same,MIC,Streptococcus pyogenes [22],0.015 µg/mL
same,MIC50,Streptococcus pyogenes [22],0.015 µg/mL
same,MIC90,Streptococcus pyogenes [22],0.015 µg/mL
same,MIC,Streptococcus viridans,0.015 µg/mL
same,MIC50,Streptococcus viridans,0.015 µg/mL
same,MIC90,Streptococcus viridans,0.12 µg/mL
same,MIC50,Klebsiella aerogenes,1 µg/mL
same,MIC90,Klebsiella aerogenes,1 µg/mL
same,MIC50,Enterobacter cloacae,0.25 µg/mL
same,MIC90,Enterobacter cloacae,0.5 µg/mL
same,MIC50,Escherichia coli,0.12 µg/mL
same,MIC90,Escherichia coli,0.25 µg/mL
same,MIC50,Klebsiella pneumoniae [23],0.25 µg/mL
same,MIC90,Klebsiella pneumoniae [23],0.5 µg/mL
same,MIC50,Klebsiella pneumoniae [24],0.12 µg/mL
same,MIC90,Klebsiella pneumoniae [24],0.25 µg/mL
same,MIC50,Morganella morganii,4 µg/mL
same,MIC90,Morganella morganii,4 µg/mL
same,MIC50,Proteus mirabilis,2 µg/mL
same,MIC90,Proteus mirabilis,4 µg/mL
same,MIC50,Providencia rettgeri,2 µg/mL
same,MIC90,Providencia rettgeri,4 µg/mL
